Laboratory results: paper PMC4269301 (International journal of peptide research and therapeutics, 2014)
Square brackets hold non-standard residues; d marks the D form. Ends that are not written are not given here. Peptide text beside a SMILES is read from it. Nle = CCCC[C@H](N)C(=O)O

Columns and labels:
GRK5 [1] = target: T1, GRK5 (Homo sapiens, UniProt P34947); experiment: GRK5 phosphorylation of light-activated rhodopsin; assay type: biochemical; settings: for % Inhibition (100 μM) of GRK5 phosphorylation of rhodopsin: 100 μM peptide, 0.5 μM light-activated rhodopsin, 100 μM ATP, 5 min; for inhibition at 100 µM: read-out: % Inhibition (100 μM) of GRK5 phosphorylation of rhodopsin; for Inhibition of GRK5 phosphorylation of rhodopsin: peptides 10, 30 and 100 μM, four or more experiments in duplicate
GRK6 [2] = settings: ref previous study of the α9 peptide (Baameur et al. 2010); cited from earlier work
GRK2 [3] = target: T2, GRK2 (Homo sapiens, UniProt P25098, S670A); experiment: GRK2 phosphorylation of light-activated rhodopsin; assay type: biochemical; settings: peptides 10, 30 and 100 μM; four or more experiments in duplicate
T2 sequence (P25098 1-689 S670A): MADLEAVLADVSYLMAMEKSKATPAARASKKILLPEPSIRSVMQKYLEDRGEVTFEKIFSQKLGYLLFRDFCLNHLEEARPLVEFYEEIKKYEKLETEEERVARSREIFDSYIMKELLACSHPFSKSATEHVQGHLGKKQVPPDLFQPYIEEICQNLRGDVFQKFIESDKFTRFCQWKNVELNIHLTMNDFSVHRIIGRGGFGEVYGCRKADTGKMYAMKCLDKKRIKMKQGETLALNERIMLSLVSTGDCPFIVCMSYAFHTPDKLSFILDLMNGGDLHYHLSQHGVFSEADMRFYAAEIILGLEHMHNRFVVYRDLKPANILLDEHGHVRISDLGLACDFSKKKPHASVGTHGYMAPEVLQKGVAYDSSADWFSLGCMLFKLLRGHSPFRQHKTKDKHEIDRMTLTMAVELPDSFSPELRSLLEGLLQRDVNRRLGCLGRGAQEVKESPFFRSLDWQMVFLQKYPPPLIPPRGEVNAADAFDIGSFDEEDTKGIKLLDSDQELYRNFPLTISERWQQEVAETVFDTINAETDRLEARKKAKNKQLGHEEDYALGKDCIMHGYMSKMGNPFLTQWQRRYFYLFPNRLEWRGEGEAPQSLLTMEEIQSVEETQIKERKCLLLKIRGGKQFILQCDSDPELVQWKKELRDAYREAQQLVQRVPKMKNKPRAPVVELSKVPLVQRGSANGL
Procedure, shortened: (§1)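 Light-activated (475 nm, 30 s) rhodopsin, 0.5 μM, from urea-stripped bovine ROS. Kinase was purified GRK2 (His₆, S670A, Sf9/baculovirus, Ni-IMAC) or N-terminal His₆ full-length human GRK6, at 10–100 nM. Buffer: 20 mM Tris pH 7.5, 10 mM MgCl₂, 1 mM EDTA, 100 μM [γ³²P]ATP; peptides in DMSO (2–4 %). Ran 5 min, then SDS-PAGE and autoradiography. ≥4 experiments in duplicate, % of control.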

GRK5 [4] = target: T1, GRK5; experiment: GRK5 phosphorylation of tubulin; assay type: biochemical; settings: for % inhibition of GRK5 phosphorylation of tubulin: 100 μM peptide, 100 nM GRK5, 60 min
Procedure, shortened: (§2)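 Bovine brain tubulin 500 nM with 100 nM GRK2 (His₆, S670A, Sf9-expressed) or human His₆-GRK5; 20 mM Tris pH 7.5, 1 mM EDTA, 10 mM MgCl₂, 5 μM DTT, 100 μM [γ³²P]ATP; 60 min, 30 °C. 12 % SDS-PAGE; ³²P-tubulin counted from excised bands or by autoradiogram densitometry. Mean ± SEM, ≥4 experiments in duplicate, % of control; one-way ANOVA.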

GRK2 [5] = target: T2, GRK2; experiment: GRK2 phosphorylation of tubulin; assay type: biochemical; settings: for % inhibition of GRK2 phosphorylation of tubulin: 100 μM peptide, 100 nM GRK2, 60 min
Procedure, shortened: as §2

GRK6 [6] = experiment: GRK6 phosphorylation of light-activated rhodopsin; assay type: biochemical, human; settings: peptides 10, 30 and 100 μM; four or more experiments in duplicate
Procedure, shortened: as §1

GRK7 = target: T3, GRK7 (Homo sapiens, UniProt Q8WTQ7); experiment: GRK7 phosphorylation of light-activated rhodopsin; assay type: biochemical; settings: for Inhibition of GRK7 phosphorylation of rhodopsin: peptides 10, 30 and 100 μM, four or more experiments in duplicate
T3 sequence (Q8WTQ7 1-553): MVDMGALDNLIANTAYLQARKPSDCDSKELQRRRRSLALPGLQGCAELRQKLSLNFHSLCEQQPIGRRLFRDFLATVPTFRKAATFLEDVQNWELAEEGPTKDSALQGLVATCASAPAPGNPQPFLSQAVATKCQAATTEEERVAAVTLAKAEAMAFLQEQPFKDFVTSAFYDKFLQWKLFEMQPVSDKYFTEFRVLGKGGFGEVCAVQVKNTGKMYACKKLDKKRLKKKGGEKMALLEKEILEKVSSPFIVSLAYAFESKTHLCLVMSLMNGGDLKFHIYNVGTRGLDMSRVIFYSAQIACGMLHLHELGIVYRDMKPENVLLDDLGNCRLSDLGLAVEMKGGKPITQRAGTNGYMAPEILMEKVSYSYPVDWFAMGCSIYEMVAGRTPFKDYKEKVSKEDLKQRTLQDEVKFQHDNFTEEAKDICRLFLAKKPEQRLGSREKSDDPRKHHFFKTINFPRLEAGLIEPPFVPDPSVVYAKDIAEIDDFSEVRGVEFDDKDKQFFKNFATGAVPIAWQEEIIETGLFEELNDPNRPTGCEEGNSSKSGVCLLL
Procedure, shortened: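 Substrate is urea-stripped bovine rod outer segment rhodopsin (0.5 μM in reaction buffer; 0.5–4 μM per legend), light-activated at 475 nm for 30 s. Peptides are dissolved in DMSO (2–4% final) and quantified by A280. Results are normalised to the no-peptide control as mean ± SEM.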

T1 sequence (P34947 whole entry): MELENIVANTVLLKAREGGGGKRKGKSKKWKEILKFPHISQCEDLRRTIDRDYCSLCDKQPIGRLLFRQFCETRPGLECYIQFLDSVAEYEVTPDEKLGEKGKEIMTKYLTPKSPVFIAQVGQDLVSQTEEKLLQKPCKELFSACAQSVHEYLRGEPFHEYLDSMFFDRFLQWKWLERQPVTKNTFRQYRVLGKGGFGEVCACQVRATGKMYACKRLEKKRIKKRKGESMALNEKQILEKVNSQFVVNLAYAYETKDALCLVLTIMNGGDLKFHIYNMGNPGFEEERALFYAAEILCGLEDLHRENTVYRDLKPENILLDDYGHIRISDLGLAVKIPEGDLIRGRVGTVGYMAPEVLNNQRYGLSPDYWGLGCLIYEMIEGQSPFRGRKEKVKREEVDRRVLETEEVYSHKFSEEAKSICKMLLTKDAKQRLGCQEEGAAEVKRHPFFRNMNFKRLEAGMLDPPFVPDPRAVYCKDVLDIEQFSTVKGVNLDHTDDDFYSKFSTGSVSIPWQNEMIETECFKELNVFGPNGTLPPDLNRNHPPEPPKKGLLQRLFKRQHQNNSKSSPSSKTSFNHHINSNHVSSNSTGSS

Compound: Ac-S[Nle]AFDRFLQWKWLER-NH2 [Peptide F166A]
- % Inhibition (100 μM) of GRK5 phosphorylation of rhodopsin (GRK5 [1]): 42%

Compound: Ac-FFDRFLQWKWLER-NH2 [Peptide T1]
- IC50 (GRK5 [1]): 23.9 ± 16 µM
- inhibition at 100 µM (GRK5 [1]): 95%

Compound: CCCC[C@H](NC(=O)[C@H](CO)NC(C)=O)C(=O)N[C@@H](Cc1ccccc1)C(=O)N[C@@H](Cc1ccccc1)C(=O)N[C@@H](CC(=O)O)C(=O)N[C@@H](CCCNC(=N)N)C(=O)N[C@@H](Cc1ccccc1)C(=O)N[C@@H](CC(C)C)C(=O)N[C@@H](CCC(N)=O)C(=O)N[C@@H](Cc1c[nH]c2ccccc12)C(=O)N[C@@H](CCCCN)C(=O)N[C@@H](Cc1c[nH]c2ccccc12)C(=O)N[C@@H](CC(C)C)C(=O)N[C@@H](CCC(=O)O)C(=O)N[C@@H](CCCNC(=N)N)C(N)=O [α9 (164–178)] (Ac-S[Nle]FFDRFLQWKWLER-NH2)
- IC50 (GRK5 [1]): 15.9 ± 4.3 µM
- inhibition at 100 µM (GRK5 [1]): 89%
- Inhibition of GRK6 (previous study) (GRK6 [2]): no inhibition

Compound: Ac-S[Nle]FFDRFLQWKWAER-NH2 [Peptide L176A]
- % Inhibition (100 μM) of GRK5 phosphorylation of rhodopsin (GRK5 [1]): 74%

Compound: Ac-FFDAFLQWK-NH2 [Peptide T5]
- % Inhibition (100 μM) of GRK5 phosphorylation of rhodopsin (GRK5 [1]): 22%

Compound: CCCC[C@H](NC(=O)[C@H](CO)NC(C)=O)C(=O)N[C@@H](Cc1ccccc1)C(=O)N[C@@H](Cc1ccccc1)C(=O)N[C@@H](CC(=O)O)C(=O)N[C@@H](CCCNC(=N)N)C(=O)N[C@@H](Cc1ccccc1)C(=O)N[C@@H](CC(C)C)C(=O)N[C@@H](C)C(=O)N[C@@H](Cc1c[nH]c2ccccc12)C(=O)N[C@@H](CCCCN)C(=O)N[C@@H](Cc1c[nH]c2ccccc12)C(=O)N[C@@H](CC(C)C)C(=O)N[C@@H](CCC(=O)O)C(=O)N[C@@H](CCCNC(=N)N)C(N)=O [Peptide Q172A] (Ac-S[Nle]FFDRFLAWKWLER-NH2)
- IC50 (GRK5 [1]): 15.1 ± 7.3 µM
- inhibition at 100 µM (GRK5 [1]): 95%

Compound: CCCC[C@H](NC(=O)[C@H](CO)NC(C)=O)C(=O)N[C@@H](Cc1ccccc1)C(=O)N[C@@H](Cc1ccccc1)C(=O)N[C@@H](CC(=O)O)C(=O)N[C@@H](C)C(=O)N[C@@H](Cc1ccccc1)C(=O)N[C@@H](CC(C)C)C(=O)N[C@@H](CCC(N)=O)C(=O)N[C@@H](Cc1c[nH]c2ccccc12)C(=O)N[C@@H](CCCCN)C(=O)N[C@@H](Cc1c[nH]c2ccccc12)C(=O)N[C@@H](CC(C)C)C(=O)N[C@@H](CCC(=O)O)C(=O)N[C@@H](CCCNC(=N)N)C(N)=O [Peptide R169A] (Ac-S[Nle]FFDAFLQWKWLER-NH2)
- IC50 (GRK5 [1]): 7.2 ± 4.8 µM
- Inhibition of GRK5 phosphorylation of rhodopsin (GRK5 [1]): inhibited
- inhibition at 100 µM (GRK5 [1]): 98%
- Inhibition of GRK2 phosphorylation of rhodopsin (GRK2 [3]): less inhibition
- IC50 (GRK5 [4]): ~30 µM
- % inhibition of GRK5 phosphorylation of tubulin (GRK5 [4]; 0.5 μM tubulin, 30 °C): 60–80%
- IC50 (GRK2 [5]): ~30 µM
- % inhibition of GRK2 phosphorylation of tubulin (GRK2 [5]; 0.5 μM tubulin, 30 °C): 60–80%
- Inhibition of GRK6 phosphorylation of rhodopsin (GRK6 [6]): inhibited
- Inhibition of GRK7 phosphorylation of rhodopsin (GRK7): inhibited

Compound: MELENIVANTVLLKAR-NH2 [N-Ter]
- IC50 (GRK5 [1]): 5 to 10 µM
- Inhibition of GRK5 phosphorylation of rhodopsin (GRK5 [1]): reasonably potent inhibitor
- Inhibition of GRK2 phosphorylation of rhodopsin (GRK2 [3]): less potent inhibitor
- Effect on GRK5 phosphorylation of tubulin, basal activity (GRK5 [4]; 0.5 μM tubulin, 60 min, 30 °C): no significant effect
- Effect on GRK2 phosphorylation of tubulin, basal activity (GRK2 [5]; 0.5 μM tubulin, 60 min, 30 °C): no significant effect
- Inhibition of GRK6 phosphorylation of rhodopsin (GRK6 [6]): less potent inhibitor
- IC50 (GRK7): 5 to 10 µM
- Inhibition of GRK7 phosphorylation of rhodopsin (GRK7): reasonably potent inhibitor

Compound: Ac-PIGRLLFRQFC-NH2 [α3]
- Inhibition of GRK5 phosphorylation of rhodopsin (GRK5 [1]): inhibited
- Inhibition of GRK2 phosphorylation of rhodopsin (GRK2 [3]): inhibited
- IC50 (GRK5 [4]): ~30 µM
- % inhibition of GRK5 phosphorylation of tubulin (GRK5 [4]; 0.5 μM tubulin, 30 °C): 60–80%
- IC50 (GRK2 [5]): ~30 µM
- % inhibition of GRK2 phosphorylation of tubulin (GRK2 [5]; 0.5 μM tubulin, 30 °C): 60–80%
- Inhibition of GRK6 phosphorylation of rhodopsin (GRK6 [6]): little activity
- Inhibition of GRK7 phosphorylation of rhodopsin (GRK7): inhibited
